Shown are actives, neighbours in structure and some others; about 2.4% of the full set was active somewhere.
ARNT-TACC3 inh: disruptors of ARNT/TACC3 protein interaction, primary screen, biochemical, AlphaScreen, single concentration. AlphaScreen His-ARNT PAS-B/GST-TACC3 binding, luminescence; TACC3 fragment carries E629A point mutation. inhibition, % at 9.99 µM. 390,000 tested, 0.66% active;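 active = mean inhibition of replicates at least 50% and at least half of replicates each reaching 50%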
S100A4 MyoIIA: inhibitors of S100A4-myosin IIA peptide binding, primary screen, biochemical, fluorescence polarization, TAMRA-MyoIIA peptide; Protein S100-A4 (Homo sapiens), P26447; inhibition, % at 10.7 µM; 360,000 tested, 0.14% active;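 active = mean inhibition of at least 70% across replicates, with every replicate also reaching that level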
Target sequence (P26447 whole entry, looked up): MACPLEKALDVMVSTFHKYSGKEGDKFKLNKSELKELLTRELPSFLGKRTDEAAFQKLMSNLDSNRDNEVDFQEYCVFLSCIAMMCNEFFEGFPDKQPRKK
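Assay system: human S100A4 monomer with TAMRA-labelled myosin IIA peptide / Buffer or medium: Calcium-containing HEPES buffer, pH 7.2 / Reagent: TAMRA-labelled myosin IIA heavy-chain peptide probe, 5 nM / Compound: one dose per compound / Timing: polarization read 5 min after assay mix addition, stable 5–60 min / Benchmarks: neutral control DMSO, positive control TFP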
CASP6 VEID inh: human caspase-6 inhibitors, primary screen, biochemical, VEID-R110 fluorescence, single point, set 2; P55212; purified caspase-6, Z-VEID-R110 cleavage fluorescence; inhibition, % at 12.5 µM; 350,000 tested, 0.53% active; AID 686996, 2013;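 active = mean inhibition across replicates at least about 35%, with every replicate also reaching that limit, limit read from the data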
Target sequence (P55212 24-179 limits assumed): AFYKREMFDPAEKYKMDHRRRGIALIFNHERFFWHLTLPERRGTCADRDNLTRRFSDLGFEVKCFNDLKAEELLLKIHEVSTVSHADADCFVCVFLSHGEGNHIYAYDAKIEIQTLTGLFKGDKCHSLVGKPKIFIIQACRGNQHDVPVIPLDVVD
Target sequence (P55212 194-293 limits assumed): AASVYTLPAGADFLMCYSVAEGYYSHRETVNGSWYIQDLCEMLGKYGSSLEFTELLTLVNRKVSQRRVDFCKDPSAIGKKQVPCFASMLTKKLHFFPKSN
PGC1a acetyl inh: inhibitors of PGC1a acetylation signal, primary screen, cell-based, U2OS, AlphaScreen, inhibitor mode | AlphaScreen anti-acetyl-lysine; with virally co-expressed GCN5 acetyltransferase | inhibition, % at 15.6 µM | 350,000 tested, 0.17% active;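 active = every replicate shows inhibition of at least 40%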
ERAP1 HTS inh: human ERAP1 aminopeptidase inhibitors, primary screen, biochemical, single point, plate reader; Endoplasmic reticulum aminopeptidase 1 (Homo sapiens), Q9NZ08; recombinant ERAP1, Leu-AMC fluorescence, 60 min; inhibition, % at 10.7 µM; 340,000 tested, 0.15% active; AID 652197, 2013;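 active = mean replicate inhibition of at least 30%, or all replicates individually reaching that 30% level; inactive = mean below 30% and not every replicate reaching it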
Ecoli rRNA inh: reduced GFP signal of wild-type E. coli, primary screen, bacterial rRNA inhibitor project, GFP/RFP fluorescence, OD600, single point; 350,000 tested, 1.6% active; GFP signal change (wild-type ribosome), % (concentration not given with the values); E. coli WT GFP vs humanized-ribosome RFP mutants, 24 h; stronger effect = lower value; DMSO median 0, no signal -100;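 active = significant combined selectivity score with lowered wild-type GFP, culture density cut under 30%, mutant RFP and density less affected; inactive = any of these conditions unmet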
ARNT Alpha ctr: AlphaScreen signal interference compounds, dose response, artefact control for ARNT-TACC3 interaction inhibitor project, biochemical, luminescence, cherry-pick. shares compounds with ARNT-TACC3 inh. His-ARNT PASB-GST AlphaScreen artifact counter-screen. AC50, µM (titrated, usually from 68 µM). 1,200 tested, 50% active;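 active = every separate test run was called active for a drop in luminescence, with AC50 within twice the top valid dose, actives reach about 71 µM in these data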
A number is an active result; 0 = inactive; - = no result given; + = active, no number.

SMILES	ARNT-TACC3 inh	S100A4 MyoIIA	CASP6 VEID inh	PGC1a acetyl inh	ERAP1 HTS inh	Ecoli rRNA inh	ARNT Alpha ctr
Oc1c(Br)cccc1/C=N/c1ncn[nH]1	51	0	0	0	0	0	0
O=C(Nc1ccccc1C(=O)NCCCN1CCOCC1)c1ccc(F)cc1F	0	0	0	-	0	0	-
COc1ccc(S(=O)(=O)Nc2ccc3c(c2)C(=O)N([C@H](C)CO)C[C@H](C)[C@H](CN(C)S(=O)(=O)c2ccc(C)cc2)O3)cc1	52	0	0	0	0	0	0
CCCCc1cc(=O)oc2c(CN3CCN(C)CC3)c(O)ccc12	0	0	0	-	0	0	-
CCCCNC(=O)CCn1ccc2cc(S(=O)(=O)N3CCCC3)ccc21	0	0	0	0	0	0	-
COCCNC(=O)C[C@@H]1C[C@H]2c3cc(NC(=O)C4CCOCC4)ccc3O[C@H]2[C@H](CO)O1	+	0	0	0	0	0	0
C[C@@H]1CC=CC[C@@H](c2ccc(F)cc2)NC(=O)[C@H](C)N(C)C(=O)c2ccccc2O1 (mixture of isomers)	-	-	-	-	-	0	-
Cc1noc(C)c1NC(=O)N(C)C[C@H]1Oc2ccc(NC(=O)CCCCCC(=O)Nc3ccccc3N)cc2C(=O)N([C@@H](C)CO)C[C@@H]1C	0	0	0	0	0	0	-
C=CCn1c(Cc2ccccc2)n[nH]c1=S	0	0	0	0	0	0	-
O=C(C[C@@H]1CC[C@H](NC(=O)CN2CCOCC2)[C@H](CO)O1)NCCc1ccncc1	57	0	0	0	0	0	0
C[C@@H]1CCCCO[C@@H](CN(C)Cc2ccc3c(c2)OCO3)[C@H](C)CN([C@H](C)CO)C(=O)c2cc(NC(=O)Nc3ccc(F)cc3)ccc2O1	0	0	0	0	0	0	-
O=c1ccc(-c2ccc(S(=O)(=O)Nc3ccc(F)cc3)s2)n[nH]1	50	0	0	0	0	0	0
O=C(C1CCCCC1)N1CC(=O)N2[C@@H](CO)[C@@H](c3ccc(C#Cc4cccc(F)c4)cc3)[C@@H]2C1	-	0	0	0	0	0	-
C[C@@H]1CN([C@H](C)CO)C(=O)c2cc(Br)cnc2O[C@H]1CN(C)C(=O)C1CC1	-	-	-	0	-	0	-
C/C(=N\NC(=O)c1cccc2ccccc12)c1ccccn1	63	0	0	0	0	0	29µM
Cc1ccc(C)c(-c2nnc(NC(=O)c3ccco3)o2)c1	0	0	0	-	0	0	-
C[C@H](CO)N1C[C@H](C)[C@@H](CN(C)C(=O)Nc2ccc(C(F)(F)F)cc2)Oc2ncc(C3=CCCC3)cc2C1=O	81	0	0	0	0	0	0
CCNC(=O)C[C@H]1CC[C@@H]2[C@H](COC[C@@H](O)CN2C(=O)CC)O1	0	0	0	0	0	0	-
CCCNC(=O)N1[C@H](CNC(C)=O)[C@H](c2ccc(C3=CCCC3)cc2)[C@@H]1CO	0	-	-	0	-	0	-
COc1cccc(NC(=O)N2CC(=O)N3[C@@H](CO)[C@H](c4ccc(C#CC5CCCC5)cc4)[C@@H]3C2)c1	-	0	0	0	0	0	-
CN1CCC(n2[nH]c(-c3ccccc3)c(Cc3ccccc3)c2=O)CC1	+	0	0	0	0	0	0
COc1ccc(-c2nc(C#N)c(N3CCCCC3)o2)cc1	54	0	0	0	0	0	71µM
O=C(CNCc1ccccn1)Nc1cc(C(F)(F)F)ccc1N1CCOCC1	58	0	0	0	0	0	0
COc1ccc(NC(=O)N(C)C[C@@H]2Oc3c(NC(=O)c4cnccn4)cccc3C(=O)N([C@@H](C)CO)C[C@@H]2C)cc1	0	0	0	0	0	0	-
CC(=O)Nc1ccc(NC(=O)C(C)OC(=O)C2CCC2)cc1 (stereo not drawn)	0	0	0	-	0	0	-
SMILES	ARNT-TACC3 inh	S100A4 MyoIIA	CASP6 VEID inh	PGC1a acetyl inh	ERAP1 HTS inh	Ecoli rRNA inh	ARNT Alpha ctr
CC(C)(C)c1ccc(OCCNC(=O)c2ncn[nH]2)cc1	77	-	-	0	-	-	0
O=C(N[C@@H]1CC[C@H](CCn2cc(-c3ccccn3)nn2)O[C@@H]1CO)c1cccnc1	89	0	0	0	0	0	34µM
Cc1ccc(S(=O)(=O)n2nc(C)c(C#N)c2N)cc1	67	0	0	-	0	0	0
O=C(NN=C(c1ccccc1)c1ccccn1)c1ccccc1	57	0	0	-	0	-	0
O=C(/C(=C(\[O-])c1ccccc1)[n+]1ccc2ccccc2c1)c1ccc(Cl)cc1	0	-	-	-	-	-	-
O=c1cc(-c2ccc(O)cc2)oc2c(O)c(O)c(O)c(O)c12	53	0	63	0	0	0	0
CO[C@H](CN(C)S(=O)(=O)c1ccc(Cl)cc1)[C@H](C)CN(C(=O)Nc1ccccc1F)[C@H](C)CO	0	0	0	0	0	0	-
Cc1ccc(S(=O)(=O)N[C@H]2CC[C@H](CCn3cc(C4CCCCC4)nn3)O[C@@H]2CO)cc1	0	0	0	0	0	0	-
C[C@@H]1CN([C@@H](C)CO)C(=O)c2cc(NC(=O)C3CC3)ccc2O[C@H]1CN(C)C(=O)Nc1ccc(F)cc1	55	0	0	0	0	0	0
OCC1(Cc2ccccc2)CCCN(Cc2cn[nH]c2-c2ccccc2)C1 (stereo not drawn)	0	0	0	0	0	0	-
C[C@H]1CCCCO[C@H](CN(C)C(=O)Nc2ccc(F)cc2)[C@@H](C)CN([C@@H](C)CO)C(=O)c2cc(NS(=O)(=O)c3ccc(Cl)cc3)ccc2O1	+	0	0	0	0	0	0
C[C@@H]1CN([C@@H](C)CO)C(=O)c2cc(NC(=O)C3CCCCC3)ccc2O[C@@H](C)CCCCO[C@@H]1CN(C)C(=O)NC1CCCCC1	+	0	0	0	0	0	0
O=C(C[C@@H]1C=C[C@H](NS(=O)(=O)c2ccccc2)[C@H](CO)O1)NCc1ccncn1	-	0	0	0	0	0	-

Source: PubChem BioAssay (Broad Institute)
